Measured values taken from ChEMBL document CHEMBL3596114, “SAR refinement of antileishmanial N(2),N(4)-disubstituted quinazoline-2,4-diamines” (Bioorg Med Chem, 2015).

What was measured:
[1] = Cytotoxicity against mouse J774A.1 cells assessed as inhibition of cell viability after 72 hrs by MTT assay; type: cell-based; conditions: J774.A1, 72 h
Outline: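 J774A.1 murine macrophages were grown in RPMI with 10% FBS and penicillin/streptomycin at 37 °C, 5% CO2, and plated at 5 × 10^3 cells/well with serial compound dilutions for 72 h. MTT was added for 2 h, then cells were lysed with 10% SDS in 50% DMF for 3–5 h and read at 570 nm. EC50 came from a four-parameter fit, at least three independent experiments, podophyllotoxin control.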

[2] = Selectivity index, ratio of EC50 for mouse J774A.1 cells to EC50 for of beta-lactamase expressing Leishmania donovani MHOM/ET/67/L82 infected in CD-1 mouse peritoneal macrophages
Leishmania donovani [3] = test: Antileishmanial activity against […] forms of beta-lactamase expressing Leishmania donovani MHOM/ET/67/L82 infected in CD-1 mouse peritoneal macrophages assessed as inhibition of beta-lactamase activity after 3 days by spectrophotometer assay; type: functional, organism-based; conditions: MHOM/ET/67/L82, 72 h
Outline: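 Intracellular L. donovani assay in macrophages run by an earlier method, with amphotericin B as the control drug. EC50 is the mean ± standard deviation of at least three independent experiments. Where a mean could not be obtained, the value comes from at least two determinations.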

[4] = Tmax in Swiss-Webster mouse plasma at 10 mg/kg, ip by UPLC-MS/MS analysis; type: ADME, organism-based
Outline: (§1)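 Male Swiss Webster mice (20–25 g) got a single ip dose of 10 mg/kg in DMSO/PEG400/ethanol/water (0.5:5:1:3.5, v/v). Blood was drawn at 0.25–12 h, n = 3 per time point, and plasma was extracted with methanol-water plus internal standard. Samples were run by UPLC-MS/MS in SRM positive mode (calibration 0.025–25 μM). AUC, Cmax, Tmax, terminal t1/2 and Vz/F came from noncompartmental analysis.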

Liver [5] = test: Half-life in mouse liver microsomes by UPLC analysis; type: ADME
Outline: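 Pooled mouse liver microsomes with NADPH were incubated and the parent compound quantified by UPLC-MS/MS. Half-life was obtained by fitting one-phase exponential decay to percent substrate remaining versus time.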

Mus musculus [6] = test: Toxicity in BALB/c mouse assessed as induction of adverse events at 10 mg/kg/day, ip administered for 5 days; type: organism-based; conditions: in vivo, 120 h
Outline: (§2)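 Female BALB/c mice were dosed ip daily for 5 days at 10 or 30 mg/kg/day and observed for adverse effects.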

[7] = AUC in Swiss-Webster mouse plasma at 10 mg/kg, ip by UPLC-MS/MS analysis; type: ADME, organism-based; outline: as §1
Liver [8] = test: Cmax in Swiss-Webster mouse liver at 10 mg/kg, ip after 4 hrs by UPLC-MS/MS analysis; type: ADME, organism-based; design: dose 10 mg/kg, route intraperitoneal; conditions: in vivo
Outline: (§3)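 Male Swiss Webster mice got a single 10 mg/kg ip dose in DMSO/PEG400/ethanol/water vehicle. Liver and spleen were excised at 4 and 12 h, rinsed, frozen and homogenized in water (liver 3-fold, spleen 4-fold dilution). Tissue concentrations were measured by UPLC-MS/MS (calibration 0.025–25 μM), triplicate determinations.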

Leishmania donovani [9] = test: Antileishmanial activity against Leishmania donovani infected in visceral leishmaniasis BALB/c mouse model assessed as reduction of liver parasitemia at 10 mg/kg/day, ip administered for 5 days; type: functional; conditions: 120 h
Outline: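 Acute murine visceral leishmaniasis model in female BALB/c mice (6–8 weeks). […] Liver parasitemia was expressed as % inhibition versus infected controls.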

[10] = Half-life in Swiss-Webster mouse plasma at 10 mg/kg, ip by UPLC-MS/MS analysis; type: ADME, organism-based; outline: as §1
[11] = Cmax in Swiss-Webster mouse spleen at 10 mg/kg, ip after 12 hrs by UPLC-MS/MS analysis; type: ADME, organism-based; design: dose 10 mg/kg, route intraperitoneal; conditions: read-out: Cmax; outline: as §3
Spleen = test: Cmax in Swiss-Webster mouse spleen at 10 mg/kg, ip after 4 hrs by UPLC-MS/MS analysis; type: ADME, organism-based; design: dose 10 mg/kg, route intraperitoneal; conditions: in vivo; outline: as §3
Plasma = test: Cmax in Swiss-Webster mouse plasma at 10 mg/kg, ip by UPLC-MS/MS analysis; type: ADME, organism-based; design: dose 10 mg/kg, route intraperitoneal; conditions: in vivo; outline: as §1
Mus musculus [12] = test: Toxicity in BALB/c mouse assessed as induction of adverse events at 30 mg/kg/day, ip administered for 5 days; type: organism-based; conditions: in vivo, 120 h; outline: as §2
[13] = Cmax in Swiss-Webster mouse liver at 10 mg/kg, ip after 12 hrs by UPLC-MS/MS analysis; type: ADME, organism-based; design: dose 10 mg/kg, route intraperitoneal; conditions: read-out: Cmax; outline: as §3
[14] = Apparent volume of distribution in Swiss-Webster mouse plasma at 10 mg/kg, ip by UPLC-MS/MS analysis; type: ADME, organism-based; conditions: read-out: Vz/F; outline: as §1

Structure (SMILES)	EC50 [1] [µM]	selectivity ratio [2]	EC50 (Leishmania donovani [3]) [µM]	other results
c1ccc(CNc2nc(NCc3ccccc3)c3ccccc3n2)cc1	5.5			
Cc1ccc(CNc2nc(NCc3ccc(C)cc3)c3ccccc3n2)cc1	2.9	2.6	1.1	
COc1ccc(CNc2nc(NCc3ccc(OC)cc3)c3ccccc3n2)cc1	2.2	0.37	6	
CNc1nc(NCc2ccco2)c2ccccc2n1			> 25	
CC(C)Nc1nc(NCc2ccco2)c2ccccc2n1	17			
c1coc(CNc2nc(NC3CCC3)nc3ccccc23)c1			> 25	
c1coc(CNc2nc(NC3CCCC3)nc3ccccc23)c1			> 25	
c1coc(CNc2nc(NC3CCCCC3)nc3ccccc23)c1	5.3	1.3	4	
CNc1nc(NCc2ccco2)nc2ccccc12			20	
CC(C)Nc1nc(NCc2ccco2)nc2ccccc12	8.3	0.75	11	
CNc1nc(NC)c2ccccc2n1	> 133	> 17.5	7.6	
CNc1nc(NC(C)C)nc2ccccc12			> 25	
CNc1nc(NCCO)nc2ccccc12			> 25	
CNc1nc(NC2CCCC2)nc2ccccc12	39	8.9	4.4	
CCNc1nc(NC(C)C)nc2ccccc12	> 30	> 4.8	6.3	
CC(C)Nc1nc(NC(C)C)c2ccccc2n1	> 30	> 13	2.3	
CC(C)Nc1nc(NC2CC2)nc2ccccc12	> 40	> 5	8	
CC(C)Nc1nc(NC2CC2)c2ccccc2n1	31	5.1	6.1	
CC(C)Nc1nc(NCC2CCCO2)c2ccccc2n1 (stereo unspecified)	46	5.2	8.9	

Structure (SMILES)	EC50 [1] [µM]	selectivity ratio [2]	EC50 (Leishmania donovani [3]) [µM]	other results
CC(C)Nc1nc(NCc2ccccc2)nc2ccccc12	7.2	19	0.38	Tmax [4]: 0.25 h; t1/2 (Liver [5]): 0.7 h; Activity (Mus musculus [6]): Non-toxic; AUC(0-inf) [7]: 7.14 µM·h; Cmax (Liver [8]): 20.2 µM; inhibition in vivo at 10 mg/kg/day (Leishmania donovani [9]): 23.8%; half-life [10]: 2.1 h; concentration at 12 h [11]: 0.18 µM; Cmax (Spleen): 16.5 µM; Cmax (Plasma): 2.15 µM; Activity (Mus musculus [12]): Toxic; concentration at 12 h [13]: 0.54 µM; Vd/F [14]: 1.15 L/kg
CC(C)Nc1nc(NCc2ccccc2)c2ccccc2n1	6.7	3.4	2	
CC(C)Nc1nc(Nc2ccccc2)c2ccccc2n1	12	6.3	1.9	
Clc1ccc(CNc2nc(NCc3ccccc3)c3ccccc3n2)cc1	3.2	5.2	0.61	Tmax [4]: 0.5 h; t1/2 (Liver [5]): 1.47 h; Activity (Mus musculus [6]): Non-toxic; AUC(0-inf) [7]: 15.7 µM·h; Cmax (Liver [8]): 25.3 µM; inhibition in vivo at 10 mg/kg/day (Leishmania donovani [9]): 12%; half-life [10]: 9.3 h; concentration at 12 h [11]: 11.4 µM; Cmax (Spleen): 26.6 µM; Cmax (Plasma): 1.4 µM; Activity (Mus musculus [12]): Toxic; concentration at 12 h [13]: 8.51 µM; Vd/F [14]: 22.3 L/kg
Clc1ccc(CNc2nc(NCc3ccccc3)nc3ccccc23)cc1	4.6	5.6	0.82	
Cc1ccc(CNc2nc(NCc3ccccc3)c3ccccc3n2)cc1	4.5	5.1	0.89	
Cc1ccc(CNc2nc(NCc3ccccc3)nc3ccccc23)cc1	2.1	5.4	0.39	
COc1ccc(CNc2nc(NCc3ccccc3)c3ccccc3n2)cc1	4.1	5.7	0.72	
COc1ccc(CNc2nc(NCc3ccccc3)nc3ccccc23)cc1	5.2	2.1	2.5	
CNc1nc(NCc2ccccc2)nc2ccccc12	15	100		
c1ccc(CNc2nc(OCc3ccccc3)c3ccccc3n2)cc1	3.3	5.1	0.65	
c1ccc(CNc2nc(-c3ccccc3)c3ccccc3n2)cc1			> 10	
Cc1ccccc1-c1nc(NCc2ccccc2)nc2ccccc12			> 10	
Cc1ccccc1-c1nc(NCc2ccccc2)c2ccccc2n1			> 10	
CCNc1nc(NC)c2ccccc2n1			> 25	
C[C@@H]1[C@H](O)[C@@H](C)/C=C/C=C/C=C/C=C/C=C/C=C/C=C/[C@H](O[C@@H]2O[C@H](C)[C@@H](O)[C@H](N)[C@@H]2O)C[C@@H]2O[C@](O)(C[C@@H](O)C[C@@H](O)[C@H](O)CC[C@@H](O)C[C@@H](O)CC(=O)O[C@H]1C)C[C@H](O)[C@H]2C(=O)O [AMPHOTERICIN B]			0.041	
CCCCCCCCCCCCCCCCOP(=O)([O-])OCC[N+](C)(C)C [MILTEFOSINE]				inhibition in vivo at 10 mg/kg/day (Leishmania donovani [9]): 93.6%
COc1cc([C@@H]2c3cc4c(cc3[C@H](O)[C@H]3COC(=O)[C@H]23)OCO4)cc(OC)c1OC [PODOFILOX]	0.021			
